The target of series [1] is C-X-C chemokine receptor type 4 (Homo sapiens) (UniProt P61073). The experiment in a line: Binding affinity to human CXCR4 in human MDA-MB-231 cells assessed as inhibition of CXCR4-targeted conjugate formation preincubated with compound followed by biotinylated-TN14003 addition and measured after 45 mins by competition based microscopic analysis. It counts as cell-based. An outline of the steps:
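MDA-MB-231 cells in chamber slides preincubated with compound at 1, 10, 100 and 1000 nM. Then fixed in 4% formaldehyde, incubated with 50 nM biotinylated TN14003, and stained with streptavidin–rhodamine. Fluorescence imaged by microscopy and quantified. EC defined as the concentration blocking >50% of probe signal; IC50 obtained by curve fitting.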

The test system of another series is MDA-MB-231. The experiment in a line: Antiinvasive activity against human MDA-MB-231 cells assessed as inhibition of cell migration at 100 nM incubated for 22 hrs by H and E staining based matrigel invasion assay. It counts as functional. An outline of the steps:
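MDA-MB-231 cells (DMEM, 10% FBS, penicillin/streptomycin) seeded on Matrigel in upper chamber with compound at 100 nM; 200 ng/mL CXCL12 in lower chamber as chemoattractant. Invaded cells at the Matrigel bottom fixed in methanol, H&E stained and counted to give percentage invasion.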

Series [2] concerns Mus musculus. The experiment in a line: Antiinflammatory activity in JAZ 007850 J:NU mouse assessed as decrease in carrageenan-induced paw edema treated at 10 mg/kg, ip qd starting 30 min after carrageenan challenge measured after 74 hrs. A general note: In the carrageenan paw model, swelling and tenderness develop within hours.
Series [3] concerns Mus musculus. The series is described as follows: Antiinflammatory activity in carrageenan-induced JAZ 007850 J:NU mouse model assessed as reduction in infiltration of CXCR-4 expressing cells at 10 mg/kg, ip qd measured after 74 hrs by immunohistochemistry assay. It counts as functional, organism-based. An outline of the steps:
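Carrageenan paw edema tissue (male nude mice, 10 mg/kg i.p. daily, harvested 74 h) formalin-fixed, paraffin-embedded, deparaffinized. Antigen retrieval by microwaving in 10 mM sodium citrate pH 6.0. Blocked with hydrogen peroxide, avidin/biotin and horse serum. Anti-CXCR4 antibody at 1:500 overnight at 4 °C, then biotinylated secondary and avidin-biotin complex. Developed with diaminobenzidine, hematoxylin counterstain; H&E sections also examined.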

Series [4] is described as follows: Stability in athymic nude-Foxn1 mouse serum measured upto 120 mins by HPLC method. It is filed as ADME, cell-free. The note with it: 2 h. An outline of the steps:
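Blood from female athymic nude mice (7 weeks) taken from orbital venous sinus and spun at 13,000 rpm, 6 min, 4 °C. Supernatant mixed 4:1 with 10 mM aqueous compound solution (stock) and held at 36.6 °C. Samples at 0, 5, 15, 30, 60, 120 min passed through 10 kDa filter. Filtrate run on C18 HPLC, acetonitrile/water (0.1% TEA) 3:7, detection at 310 nm. Half-life from one-phase decay fit.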

Each structure is given as a SMILES string. Calls of active or inactive are those of the source.

As a reminder, the inhibition is the drop in the measured response relative to a control, in per cent.

Chain of C-X-C chemokine receptor type 4 (Homo sapiens) (P61073 whole entry): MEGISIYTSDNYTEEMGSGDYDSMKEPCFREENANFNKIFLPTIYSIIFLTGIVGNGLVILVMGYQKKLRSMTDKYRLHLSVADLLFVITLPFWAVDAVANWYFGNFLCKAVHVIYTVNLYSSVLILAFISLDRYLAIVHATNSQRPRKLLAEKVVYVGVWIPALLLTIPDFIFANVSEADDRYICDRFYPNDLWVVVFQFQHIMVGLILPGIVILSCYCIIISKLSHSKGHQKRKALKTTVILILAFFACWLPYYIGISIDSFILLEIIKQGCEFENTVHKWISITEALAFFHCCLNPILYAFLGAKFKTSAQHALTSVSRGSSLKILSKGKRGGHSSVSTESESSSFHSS

As to `O=C(CN1CCC(n2nnc(-c3cccs3)n2)CC1)Nc1ccc(Cn2cncn2)cc1`, the EC in series [1] is 100 nM. The inhibition at 0.1 µM in the series with MDA-MB-231 is 40.9%.
The matching figures for `C[C@@H](NC(=O)[C@@H](N)c1ccccc1)C(=O)N1CCN(C(=O)CCn2ccc3ccncc32)CC1`: 100 nM and 15.7%.
With `O=C(NCCc1c[nH]c2ccccc12)C1CCN(C(=O)Cc2nnc(O)c3ccccc23)CC1`, in series [1], the EC came to 1000 nM. Besides, the inhibition entry in the series with MDA-MB-231 was “inactive”.
As to `C[C@H](C(=O)N[C@@H]1CCN(Cc2ccccc2)C1)N1CCC(C(=O)Nc2cc(O)ccc2Cl)CC1`, the EC in series [1] is greater than 1000 nM. The inhibition entry with MDA-MB-231 is “inactive”.
As to `N=C(N)NCCC[C@H](N)C(=O)NC1CCN(C(=O)CCn2ccc3ccncc32)CC1`, the EC in series [1] was determined as 1 nM. Further, the inhibition result with Mus musculus [2] and in the series on Mus musculus [3] was “Active” in each case. In the series on MDA-MB-231, the inhibition at 0.1 µM turned out to be 78.5%. The t1/2 in series [4] was determined as 1.28 h.
As to `NC(=O)C1CCN(Cc2ccc(NC(=O)CCc3c[nH]c4ccccc34)cc2)CC1`, the EC in series [1] was found to be 1000 nM. In addition, the inhibition result in the series on MDA-MB-231 is “inactive”.
As for `N[C@@H](C(=O)NC1CCN(C(=O)CCn2ccc3ccncc32)CC1)c1ccccc1`, the EC in series [1] worked out at 100 nM. The inhibition at 0.1 µM in the series on MDA-MB-231 amounted to 68.6%.
Consider `O=C(Nc1ccc2c(c1)OCO2)C1CCN(C(=O)NC2CCN(Cc3ccccc3)CC2)CC1`, for which the EC in series [1] is 10 nM. For the same compound, the inhibition at 0.1 µM with MDA-MB-231 was 9.3%.

For the origin of these results see ChEMBL document CHEMBL4706496, “Discovery of novel aminopiperidinyl amide CXCR4 modulators through virtual screening and rational drug design” (Eur J Med Chem, 2020).
